# A selection: hits, their analogues and other compounds. The true share with any hit is near 29%.
# CYP2C19 inh – blockers of cytochrome P450 2C19 activity – biochemical, luminescence, ADME assay, primary screen; actives 21% (n = 96,000); CYP2C19 Supersomes, luciferin-H EGE luminescence, 30 min; P33261; inhibition, % at 5 µM;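 active means CYP2C19 inhibition above a set limit at 5 µM in the primary screen, cut at about 50% in these data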;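 further: plate controls were negative control wells for no effect and 2.5 mM tranylcypromine positive control for full effect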
# CYP2C9 act – human CYP2C9 activators, primary screen, biochemical, luminescence | AID 1024, 2008 | Cytochrome P450 2C9 (Homo sapiens), P11712 | recombinant CYP2C9, luciferin-H conversion; active compounds read high; factor 1 = untreated enzyme, 0 = blocked | activation factor at 5 µM | actives 1.4% (n = 96,000);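 active means activation factor of 2 or more for CYP2C9 at a 5 µM dose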;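 further: 0 = sulfaphenazole-blocked wells and 1 = vehicle-only wells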
# Target sequence (P11712 whole entry, looked up): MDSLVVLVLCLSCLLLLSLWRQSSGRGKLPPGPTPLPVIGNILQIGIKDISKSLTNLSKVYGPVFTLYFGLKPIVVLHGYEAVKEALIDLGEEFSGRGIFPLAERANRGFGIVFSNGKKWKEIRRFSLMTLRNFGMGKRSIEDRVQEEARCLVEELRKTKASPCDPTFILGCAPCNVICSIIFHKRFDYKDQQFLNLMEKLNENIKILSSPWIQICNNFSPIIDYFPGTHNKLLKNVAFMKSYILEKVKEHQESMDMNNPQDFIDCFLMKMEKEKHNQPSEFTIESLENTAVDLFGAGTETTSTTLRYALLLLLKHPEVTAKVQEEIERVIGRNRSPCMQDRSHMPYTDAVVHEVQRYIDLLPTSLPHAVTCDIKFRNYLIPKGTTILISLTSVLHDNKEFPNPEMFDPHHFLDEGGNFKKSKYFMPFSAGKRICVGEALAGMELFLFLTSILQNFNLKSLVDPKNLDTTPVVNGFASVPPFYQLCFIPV
# CYP2C19 act – human CYP2C19 activators, primary screen, biochemical, luminescence. activation factor at 5 µM. Cytochrome P450 2C19 (Homo sapiens), P33261. AID 1025, 2008. recombinant CYP2C19, luciferin-H EGE luminescence; active compounds read high; 0 = fully inhibited enzyme, 1 = untreated enzyme. 96,000 tested, under 10 active;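 active means activation factor of at least 2 at 5 µM in the primary screen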;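 further: 0 = wells with 2.5 mM tranylcypromine and 1 = vehicle-only wells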
# tolC growth inh – growth inhibitors of E. coli tolC mutant, primary screen, strain BW25113 ΔtolC::kan, 384-well. growth inhibition, % at 10 µM (by protocol). AID 573, 2007. actives 2.2% (n = 65,000). OD615;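 active means growth inhibition at or above a cutoff equal to the mean over every tested compound plus 3 SD, cut at about 60% in these data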;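 further: growth measured after 20 h incubation at 37 °C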
#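 Doses: one dose of 10 µM final / Material: E. coli BW25113 ΔtolC::kan, tolC deletion mutant strain / Buffer or medium: LB with kanamycin 50 µg/mL / Evaluation: percent growth inhibition / Detection: optical density read at 615 nm / Incubation: 37 °C, 20 h exposure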
# CYP2C9 inhib – blockers of cytochrome P450 2C9 activity – biochemical, luminescence, ADME assay, primary screen; inhibition, % at 5 µM; actives 20% (n = 96,000); AID 777, 2007; CYP2C9 Supersomes, luciferin-H conversion;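 active means blocking of liver enzyme CYP2C9 beyond about 50% at 5 µM, limit read from the data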
# Ecoli WT expand – growth inhibitors of wild-type E. coli, primary screen, strain BW25113, expanded library, OD600. OD600 absorbance. growth inhibition, % at 100 µM. actives 0.15% (n = 98,000);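 active means growth inhibition above about 50% at one test dose, limit read from the data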;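 further: growth measured after 20 h incubation at 37 °C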
# The depositor's hits bear a star; x = not tested or not shown.
SMILES,CYP2C19 inh,CYP2C9 act,CYP2C19 act,tolC growth inh,CYP2C9 inhib,Ecoli WT expand
O=C1Nc2ccccc2C(O)(C(=O)NCc2ccco2)N1c1ccc(Cl)c(Cl)c1 (stereo not given),17,0.8,0.8,12,22,3
CCN(CC(=O)Nc1cccc(OC)c1)C(=O)c1ccc(C)s1,76*,0.3,0.2,x,72*,6
CCCC(=O)C1=C(O)C(C(=O)OC)C(C)(C)CC1=Nc1ccccc1 (stereo not given),87*,0.2,0.1,3,82*,-6
C=CCNC(=O)COC(=O)c1cc(S(=O)(=O)N2CCOCC2)ccc1N1CCCCC1,-3,1,1,x,4,-1
Cc1noc(C)c1COC(=O)c1ccc2c(c1)OCCO2,x,x,x,13,x,10
O=C(Nc1ccccc1C(=O)NCCN1CCOCC1)c1ccco1,12,0.8,0.9,-9,16,-1
Cc1cccc(C)c1NC1=NC(=S)N(c2ccccc2)C12CCOC(C)(C)C2 (stereo not given),4,0.8,1,x,19,-10
COc1ccc(/C=N/NC(=O)CCc2ccccc2)cc1O,1,0.9,1,x,11,-2
CCn1c(SCC(=O)NCc2cccs2)nnc1-c1ccncc1,44,0.8,0.6,-7,18,-4
CC(C)N(Cc1nc(-c2ccccc2)no1)C(=O)CCCN1C(=O)c2ccccc2C1=O,67*,0.3,0.3,33,67*,-17
CCC1(CC)C(=O)N(C)C(=O)NC1=Nc1ccc(OC)cc1,-2,1,1,x,2,-1
Oc1cc2ccccc2cc1-c1n[nH]c(=S)o1,-4,0.3,1,35,68*,28
Clc1cccc(COn2c(-c3ccc(Cl)cc3Cl)nc3ncccc32)c1,94*,0.1,0.1,x,91*,-20
CCC(CC)c1nnc(NC(=O)c2ccc(N3CCCC3=O)cc2)s1,-11,1,1.1,x,4,-11
CC(C)(C)C(=O)Nc1ccc(S(=O)(=O)c2ccc(NC(=O)C(C)(C)C)cc2)cc1,-3,1.1,1,x,-11,-10
Cc1cc(C(C)(C)C)cc(S(=O)(=O)NCCO)c1C,42,3*,0.6,14,-197,-3
CCOC(=O)CSc1nnc(CNC(=O)c2ccc(S(=O)(=O)N3CCCC3)cc2)n1C,16,1,0.8,-4,2,-1
COC(=O)C(NC(=O)c1ccccc1C)(Nc1ncc(S(=O)(=O)c2ccc([N+](=O)[O-])cc2)s1)C(F)(F)F (stereo not given),43,0.4,0.6,x,60*,-1
COC(=O)c1cc(NC(=O)CSc2nncn2C)cc(C(=O)OC)c1,22,0.7,0.8,x,27,3
COc1ccc(C)cc1N(CC(=O)O)S(=O)(=O)c1ccc(C)cc1,8,1,0.9,20,1,5
COc1ccc(NS(=O)(=O)c2ccc(N)c(C(=O)O)c2)cc1,7,1.1,0.9,-5,-5,3
O=C(CN1CCN(c2ccccn2)CC1)N(c1ccccc1)c1ccc2ccccc2c1,56*,0.5,0.4,21,51*,-11
O=C(N/N=C/c1cn(-c2ccccc2)nc1-c1ccccc1)c1ccco1,-5,1,1,x,-1,-7
CCCCC(=O)Nc1ccc(C(=O)NCc2ccncc2)cc1,63*,0.3,0.4,-14,70*,-2
Cc1onc(-c2ccccc2Cl)c1C(=O)Nc1nnc(C(C)C)s1,19,0.4,0.8,14,59*,-3
SMILES,CYP2C19 inh,CYP2C9 act,CYP2C19 act,tolC growth inh,CYP2C9 inhib,Ecoli WT expand
COc1cc2c(C(=O)N3CCN(c4cccc(Cl)c4)CC3)cn(CC(C)C)c(=O)c2cc1OC,25,0.4,0.7,x,58*,-5
CCCn1nc(Oc2nc(NCC)nc(NC(C)C)n2)ccc1=O,20,0.9,0.8,x,5,2
CCn1c(C(=O)N2CCC(C(=O)N3CCN(c4ccccn4)CC3)CC2)cc2sccc21,65*,1.6,0.3,-8,-60,6
CCOC(=O)c1c(C)nc2c(c1C)/C(=N/O)CC(C)(C)C2,64*,0.5,0.4,-3,54*,-8
O=C(c1ccccc1)c1cccc(NC(=O)C2CC2)c1,62*,1,0.4,x,4,-1
CCc1ccc(NC(=O)N(C2CCC(C)CC2)C2CCN(C(C)=O)CC2)cc1 (stereo not given),-1,0.9,1,2,7,3
O=S(=O)(c1ccccc1C(F)(F)F)N1CCOCC1,0,1.5,1,-7,-48,6
O=C(CCSc1ccccc1)NC1CCCC1,83*,0.9,0.2,0,6,7
O=C(O)Cn1cc(C(=O)c2ccco2)c2ccccc21,-7,1.1,1.1,-19,-5,6
CN1C(=O)c2c(sc3c2CCCC3)NC1c1ccccc1O (stereo not given),74*,0.1,0.3,3,87*,-1
O=C(CSc1ncc(-c2ccccc2)[nH]1)Nc1ccccc1,75*,0.4,0.2,x,56*,1
COc1ccc(CC(=O)Nc2cccc(-c3csc(C)n3)c2)cc1,69*,0.4,0.3,x,60*,0
Cc1cc(C)nc(N2CCN(CC(=O)NCc3ccccc3)CC2)n1,-9,1,1.1,x,-4,0
CCc1c(C#N)c(SCCC(=O)Nc2ccc(OC)cc2)nc2c1C(=O)CC(C)(C)C2,83*,0.2,0.2,x,84*,-12
CCOc1ccccc1OCCOc1ccccc1OC(C)C,56*,0.9,0.4,x,11,-10
C/C(=N/NC(N)=S)c1ccccc1[N+](=O)[O-],-1,1,1,x,-3,3

# Compound activity: PubChem, several laboratories
